A short description of data set [1]: Cytotoxicity dose response, statements of the text not split by assay. Format: cell-based. As to conditions: rat.
The nature of data set [2]: Ion mobility mass spectrometry, collision cross sections. It is filed as physicochemical. As to conditions: for CCS, 1^+2 ion: charge +2, 100 mM ammonium acetate pH 7.5. In outline: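 Lyophilized peptide dissolved in DMSO at 3.2 mM, held 24 hrs at room temperature, then diluted 100-fold in 100 mM ammonium acetate pH 7.5 and directly infused for ion-mobility MS. m/z 350-5000 calibrated with cesium iodide. CCS calibrated daily with polyethylene oxide and tryptic cytochrome c peptides. TWCCS N2→He derived from reduced mobilities in nitrogen using helium calibrant values. Triplicate runs on different days.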

Data set [3] can be described thus: Thioflavin T kinetic assay of amyloid formation. It is filed as physicochemical. As to conditions: 16 μM peptide, 32 μM ThT, pH 7.4, 25°C, one week (seven days). In outline: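 HFIP peptide stocks, quantified by A280, were lyophilized 24 hrs and resuspended in 10 mM phosphate, 140 mM KCl, pH 7.4, with 32 μM thioflavin T. Peptide was 16 μM in the main assays and 100 μM in the supplementary set. Run at 25°C without shaking, triplicate wells. Fluorescence read at ex 450/em 485 nm every ten minutes. T50 is the time to half-maximal ThT fluorescence.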

The mark [4] stands for this setting: monomer, TWCCS N2→He, triplicate on different days.

The record followed here is article PMC7699308 (Biochemistry, 2020).

Bridges are numbered along the chain shown (N, C = ends). Where no end group is shown, it is not given here.

The term EC50 denotes the midpoint of the concentration-response curve. Read a low EC50 as a more potent agent. Turning to `CC[C@H](C)[C@H](NC(=O)[C@H](C)NC(=O)CNC(=O)[C@H](Cc1ccccc1)NC(=O)[C@H](CC(N)=O)NC(=O)[C@H](CC(N)=O)NC(=O)[C@H](CO)NC(=O)[C@H](CO)NC(=O)[C@H](Cc1c[nH]cn1)NC(=O)[C@@H](NC(=O)[C@H](CC(C)C)NC(=O)[C@H](Cc1ccccc1)NC(=O)[C@H](CC(N)=O)NC(=O)[C@H](C)NC(=O)[C@H](CC(C)C)NC(=O)[C@H](CCCNC(=N)N)NC(=O)[C@H](CCC(N)=O)NC(=O)[C@@H](NC(=O)[C@H](C)NC(=O)[C@@H]1CSSC[C@H](NC(=O)[C@@H](N)CCCCN)C(=O)N[C@@H](CC(N)=O)C(=O)N[C@@H]([C@@H](C)O)C(=O)N[C@@H](C)C(=O)N[C@@H]([C@@H](C)O)C(=O)N1)[C@@H](C)O)C(C)C)C(=O)N[C@@H](CC(C)C)C(=O)N[C@@H](CO)C(=O)N[C@@H](CO)C(=O)N[C@H](C(=O)N[C@@H](CC(N)=O)C(=O)N[C@H](C(=O)NCC(=O)N[C@@H](CO)C(=O)N[C@@H](CC(N)=O)C(=O)N[C@H](C(=O)N[C@@H](Cc1ccc(O)cc1)C(N)=O)[C@@H](C)O)C(C)C)[C@@H](C)O` [hIAPP, human islet amyloid polypeptide], the EC50 at 24 h in data set [1] is 27 to 48.1 µM. In data set [2] (dimer, charge +4, triplicate on different days), the “CCS, 2^+4 ion” value came out at 864.0 ± 9.9 Å^2. The “CCS, 2^+5 ion, second conformation” value in data set [2] (dimer, charge +5, lower line of the two conformations, triplicate) worked out at 863.0 ± 21.1 Å^2. Besides, in data set [2] (setting [4]), the “CCS, 1^+2 ion” value is recorded as 544.7 ± 4.6 Å^2. Further, in data set [2] (monomer, charge +3, TWCCS N2→He, triplicate on different days), the “CCS, 1^+3 ion” value came out at 551.1 ± 8.1 Å^2. For the same compound, the “CCS, 1^+4 ion, second (compact) conformation” value in data set [2] (monomer, charge +4, lower line of the two conformations, triplicate) is listed as 552.9 ± 12.2 Å^2. In data set [3], the “Increase in ThT fluorescence over the time course of the study” value is on record as “showed an increase in ThT fluorescence”.
For the compound “IAPPA25P S28P: an A25P S28P analog of IAPP (KCNTATCATQRLANFLVHSSNNFGPILPSTNVGSNTY; disulfide 2-7; not fully specified (C-terminus); ends not checked; UniProt P10997 34-70, looked up, variant A25P S28P)”, in data set [2] (setting [4]), the “CCS, 1^+2 ion” value amounted to 550.5 ± 3.8 Å^2. Further, in data set [3], the “Increase in ThT fluorescence over the time course of the study” value is “showed no increase in ThT fluorescence”.
